“Also recorded” adds a separate entry of the source. Read-outs that look alike come from different tables or passages of the source.
Experiments:
MCF7-hS1R cells = assay: Bradykinin; assay type: cell-based, human; settings: pre-treatment with sigma ligand
human S2R = human S2R (Homo sapiens, UniProt Q5BJF2); assay: Radioligand competition binding with [3H]-DTG at the S2R; settings: for Pseudo-Hill slope at the S2R: competition with [3H]-DTG
human S1R = human S1R (Homo sapiens, UniProt Q99720); assay: Radioligand competition binding with [3H]-; settings: for Pseudo-Hill slope at the S1R: competition with [3H]-(+)-pentazocine; for S2R/S1R ratio (Ki S2R / Ki S1R): selectivity for S1R over S2R, fold
Sequence of human S1R (Q99720 whole entry): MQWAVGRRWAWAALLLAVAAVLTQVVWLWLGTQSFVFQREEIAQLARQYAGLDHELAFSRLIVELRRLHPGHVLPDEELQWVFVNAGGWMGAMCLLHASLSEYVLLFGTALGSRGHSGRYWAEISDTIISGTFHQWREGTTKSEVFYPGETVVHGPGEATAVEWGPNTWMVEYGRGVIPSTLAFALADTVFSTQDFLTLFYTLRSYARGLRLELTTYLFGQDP

MN9D cells = assay: BDNF secretion via in situ ELISA; assay type: cell-based; settings: for Stimulation of BDNF secretion (in words) / Efficacy of BDNF secretion: 10 μM, MN9D cells; for Efficacy of BDNF secretion: normalized to the maximal response of 10 μM 4-PPBP
PC-6-15 cells = assay: NGF induced neurite sprouting; assay type: cell-based, rat; settings: for Effect on neurite sprouting, ligand alone / Potentiation of NGF induced neurite sprouting: 24 hours; for Effect on neurite sprouting, ligand alone: 0.5% serum; for Potentiation of NGF induced neurite sprouting: co-treated with 0.3 ng/mL NGF
Procedure, shortened: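 PC12-derived PC-6-15 cells overexpressing trkA, kept in RPMI1640 with 10% horse serum, 5% FBS and 0.1 mg/mL G418. Plated on type I collagen in 0.5% serum medium. Treated 24 hours in duplicate with vehicle (DMSO 1:1000 v/v), test compound, NGF (0.3–100 ng/mL concentration-response), or test compound plus 0.3 ng/mL NGF. Neurite length/cell was total traced neurite length divided by total cell count.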

[1] = 15 nM BD1063, Fractional Occupancy = [ligand]/([ligand]+Ki)
[2] = read-out: S1R affinity (Ki), displacement of 0.5 nM [3H]-(+)-pentazocine, MCF-7-S1R, mean ± SEM

Sequence of human S2R (Q5BJF2 whole entry): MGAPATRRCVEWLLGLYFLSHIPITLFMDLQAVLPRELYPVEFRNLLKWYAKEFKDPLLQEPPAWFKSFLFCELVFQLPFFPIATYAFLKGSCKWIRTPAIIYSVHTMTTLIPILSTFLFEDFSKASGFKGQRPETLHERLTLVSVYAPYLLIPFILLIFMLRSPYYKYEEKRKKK

## CCCN(CCC)CCc1ccc(OC)c(OCCc2ccccc2)c1 [NE-100]
MCF7-hS1R cells
  Effect of sigma ligand on the bradykinin calcium response: no significant potentiation or suppression
Human S2R
  Pseudo-Hill slope at the S2R: near unity
Human S1R
  Pseudo-Hill slope at the S1R: −3.1

## COc1cc2c(cc1OC)C(=O)C(CC1CCN(Cc3ccccc3)CC1)C2 (stereo not drawn) [Donepezil]
MN9D cells
  Stimulation of BDNF secretion (in words): BDNF secreting activity

## CN1CCN(CCc2ccc(Cl)c(Cl)c2)CC1 [BD1063]
MCF7-hS1R cells
  Effect of sigma ligand on the bradykinin calcium response: no significant potentiation or suppression
Human S2R; [1]
  Calculated S2R occupancy: 7%
Human S2R
  Pseudo-Hill slope at the S2R: near unity
Human S1R; [1]
  Calculated S1R occupancy: 74%
Human S1R
  Pseudo-Hill slope at the S1R: equal to unity
  S2R/S1R ratio (Ki S2R / Ki S1R): 38
Human S1R; [2]
  Ki: 5.6 ± 0.5 nM

## O=C(OCCN1CCOCC1)C1(c2ccccc2)CCCCC1 [PRE-084]
MCF7-hS1R cells
  Effect of sigma ligand on the bradykinin calcium response: no significant potentiation or suppression
Human S2R
  Pseudo-Hill slope at the S2R: near unity
Human S1R
  Pseudo-Hill slope at the S1R: −0.98
MN9D cells
  Stimulation of BDNF secretion (in words): no effect; also recorded: failed to stimulate BDNF secretion; also recorded: no activity
PC-6-15 cells
  Effect on neurite sprouting, ligand alone: none of them had any effect
  Potentiation of NGF induced neurite sprouting: none of them had any effect

## CCC(C(=O)OCCOCCN(CC)CC)c1ccccc1 (stereo not drawn) [Butamirate]
Human S2R
  Ki: 214 ± 41 nM
Human S1R
  Ki: 17.2 ± 1.7 nM
MN9D cells
  Stimulation of BDNF secretion (in words): completely abolished the BDNF secretion activity

## CCN(CC)CCOCCOC(=O)C(CC)(CC)c1ccccc1 [Oxeladin]
Human S2R
  Ki: 148 ± 64 nM
Human S1R
  Ki: 25 ± 4.3 nM

## CCCCOCCOC(=O)C(c1ccccc1)N(CC)CC (stereo not drawn) [Cas# 1796909-31-3, 2-Butoxyethyl 2-(diethylamino)-2-phenylacetate]
MN9D cells
  Stimulation of BDNF secretion (in words): BDNF secreting activity

## (+)-SKF10047
MCF7-hS1R cells
  Effect of sigma ligand on the bradykinin calcium response: no significant potentiation or suppression

## COCCCC/C(=N\OCCN)c1ccc(C(F)(F)F)cc1 [fluvoxamine]
PC-6-15 cells
  Effect on neurite sprouting, ligand alone: none of them had any effect
  Potentiation of NGF induced neurite sprouting: none of them had any effect

## CC(CN1c2ccccc2Sc2ccccc21)N(C)C (stereo not drawn) [Promethazine]
MN9D cells; MN9D, read-out: Efficacy for BDNF secretion, % of the maximum response
  Emax at 10 µM: 103%
PC-6-15 cells
  Potentiation of NGF induced neurite sprouting: neither 4-PPBP or promethazine enhanced NGF induced sprouting

## c1ccc(CCCCN2CCC(c3ccccc3)CC2)cc1 [4-PPBP]
MCF7-hS1R cells
  Effect of sigma ligand on the bradykinin calcium response: no significant potentiation or suppression
Human S2R
  Pseudo-Hill slope at the S2R: near unity
Human S1R
  Pseudo-Hill slope at the S1R: −3.1
MN9D cells; 10 μM 4-PPBP, 24 hrs, mean ± SEM, n = 3–10, baseline 75.4 ± 6.9
  Secreted BDNF at maximal stimulation: 128.6 ± 12.8 pg/mL
MN9D cells; 24 hrs, mean ± SEM
  Efficacy of BDNF secretion: 1
MN9D cells
  Stimulation of BDNF secretion (in words): robust BDNF secretion response
PC-6-15 cells
  Effect on neurite sprouting, ligand alone: unable to stimulate neurite sprouting
  Potentiation of NGF induced neurite sprouting: neither 4-PPBP or promethazine enhanced NGF induced sprouting; also recorded: nor did it potentiate NGF induced sprouting

## CCC(C/C=C/c1ccccc1)(c1ccccc1)N(C)CC1CC1 (single isomer, unassigned; (+)) [(+)-Igmesine]
Human S1R; [2]
  Ki: 9.2 ± 2.2 nM
Human S1R
  S2R/S1R ratio (Ki S2R / Ki S1R): 18
MN9D cells; 24 hrs, mean ± SEM
  Efficacy of BDNF secretion: 0.42 ± 0.03
MN9D cells
  Stimulation of BDNF secretion (in words): BDNF secreting activity
MN9D cells; compound 10 μM + 15 nM BD1063, MN9D cells
  Reversal of the BDNF response by S1R-selective concentration of BD1063: could be reversed

## CCN(CC)CCOCCOC(=O)C1(c2ccccc2)CCCC1 [Carbetapentane]
Human S2R
  Ki: 55.7 ± 3.8 nM
Human S1R
  Ki: 19.8 ± 2.3 nM
  S2R/S1R ratio (Ki S2R / Ki S1R): 3
MN9D cells; 24 hrs, mean ± SEM
  Efficacy of BDNF secretion: 0.73 ± 0.05
PC-6-15 cells
  Effect on neurite sprouting, ligand alone: none of them had any effect
  Potentiation of NGF induced neurite sprouting: none of them had any effect

B1: NGF: nerve growth factor (βNGF, EMD Millipore) (protein, UniProt P01139 122-241, looked up)
Beta-nerve growth factor: SSTHPVFHMGEFSVCDSVSVWVGDKTTATDIKGKEVTVLAEVNINNSVFRQYFFETKCRASNPVESGCRGIDSKHWNSYCTTTHTFVKALTTDEKQAAWRFIRIDTACVCVLSRKATRRG
modifications: beta-NGF
PC-6-15 cells; 0.3 to 100 ng/mL tested
  Lowest concentration tested that induced neurite sprouting: 0.3 ng/mL
